Measurements published in ChEMBL document CHEMBL1138662, “Macrocyclic diacylglycerol-bis-lactones as conformationally constrained analogues of diacylglycerol-lactones. Interactions with protein kinase C” (J Med Chem, 2004).

Columns and labels:
[1] = Displacement of [20-3H]-phorbol 12,13-dibutyrate (PDBU) from recombinant Protein kinase C alpha (C1a/C1b domain) in presence of phosphatidyl serine
How it was run: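 Competition binding: displacement of bound [20-3H]phorbol 12,13-dibutyrate from recombinant PKCα isozyme with phosphatidylserine present. IC50 derived by fitting data to a theoretical noncooperative competitive inhibition curve; binding affinity reported as Ki.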

[2] = Partition coefficient (logP); type: physicochemical; details: octanol/water

Compound: O=C1CCCCCC/C=C2\CC(CO)(CO1)OC2=O (stereo not given)
- Ki [1]: 1800 nM
- logP [2]: -0.08

Compound: CCCCCCCCCCCCCCCCC/C=C1/CC(CO)(COC(C)=O)OC1=O (stereo not given)
- logP [2]: 7.11

Compound: O=C1CCCCCCCCCCCCCC/C=C2/CC(CO)(CO1)OC2=O (stereo not given)
- Ki [1]: 6.07 nM
- logP [2]: 3.85

Compound: CC(C)CC(C/C=C1/CC(CO)(COC(=O)C(C)(C)C)OC1=O)CC(C)C (stereo not given)
- Ki [1]: 2.9 nM

Compound: O=C1CCCCCCCCCCCCCC/C=C2\CC(CO)(CO1)OC2=O (stereo not given)
- Ki [1]: 12.2 nM
- logP [2]: 3.85

Compound: CCCCCCCCCCCCC/C=C1/C[C@@](CO)(COC(C)=O)OC1=O (stereo in doubt)
- Ki [1]: 35.1 nM
- logP [2]: 5.36

Compound: CCCCCCCCCCCCCCCCC/C=C1\CC(CO)(COC(C)=O)OC1=O (stereo not given)
- Ki [1]: 28 nM
- logP [2]: 7.11

Compound: CCCCCCCCCCCCCC(=O)OCC1(CO)CCC(=O)O1 (stereo not given)
- Ki [1]: 138 nM
- logP [2]: 4.53

Compound: CCCCCCCCCCCCC/C=C1/C[C@@](CO)(COC(C)=O)OC1=O (stereo in doubt; 3)
- Ki [1]: 35 nM

Compound: O=C1CCCCCCCCCCCCCCCCCC/C=C2/CC(CO)(CO1)OC2=O (stereo not given)
- Ki [1]: 10.3 nM
- logP [2]: 5.81

Compound: O=C1CCCCCCCCCC/C=C2/CC(CO)(CO1)OC2=O (stereo not given)
- Ki [1]: 52.7 nM
- logP [2]: 1.88

Compound: CCCCCCCCCCCCC/C=C1\CC(CO)(COC(C)=O)OC1=O (stereo not given)
- Ki [1]: 77.8 nM
- logP [2]: 5.36

Compound: O=C1CCCCCCCCCCCCCCCCCC/C=C2\CC(CO)(CO1)OC2=O (stereo not given)
- Ki [1]: 22 nM
- logP [2]: 5.81

Compound: CCCCCCCCCCCCCC(=O)OCC(CO)OC(C)=O (stereo not given)
- Ki [1]: 1000 nM
- logP [2]: 5.25
